In the library only some 2.7% were active in any assay of this set; here they are far more common.
DENV2 CPE rescue = inhibitors of DENV2 cytopathic effect, primary screen, cell-based, plate reader, single concentration | DENV2-infected cells, cytopathic effect rescue | CPE inhibition, % at 9.99 µM | 1.7% of 350,000 active; in the data active = CPE inhibition above about 20%, passing the limit was not always enough; inconclusive = no clear call, values can overlap the other calls; tested in BHK-21 cells
S100A4 inh HTS = inhibitors of S100A4-myosin IIA peptide binding, primary screen, biochemical, fluorescence polarization, TAMRA-MyoIIA peptide; 0.14% of 360,000 active; AID 652163, 2013; inhibition, % at 10.7 µM;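 active = mean inhibition of at least 70% across replicates, with every replicate also reaching that level; inconclusive = mean inhibition reaches 70% but some replicates fall short; inactive = mean inhibition below 70%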
Target sequence (P26447 whole entry, looked up): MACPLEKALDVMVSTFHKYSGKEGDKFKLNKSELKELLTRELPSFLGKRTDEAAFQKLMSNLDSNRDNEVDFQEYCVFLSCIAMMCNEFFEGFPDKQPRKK
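Test system: S100A4 monomer protein. Medium: HEPES buffer with Ca2+, pH 7.2. Reagent: fluorescent myosin IIA peptide, 5 nM. Compound dosing: single-point compound testing. Timing: 5 min between mix addition and reading. Benchmarks: DMSO neutral and TFP positive wells.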
SIRT5 block = SIRT5 desuccinylase inhibitors, primary screen, biochemical, fluorescence imaging, single point, set 5; NAD-dependent protein deacylase sirtuin-5, mitochondrial (Homo sapiens), Q9NXA8; Purified SirT5, succinyl-peptide AMC, trypsin-coupled fluorescence; inhibition, % at 15 µM; 1.1% of 330,000 active; AID 652115, 2013; in the data active = inhibition above about 15%; inconclusive = no clear call, values can overlap the other calls
Target sequence (Q9NXA8 whole entry, looked up): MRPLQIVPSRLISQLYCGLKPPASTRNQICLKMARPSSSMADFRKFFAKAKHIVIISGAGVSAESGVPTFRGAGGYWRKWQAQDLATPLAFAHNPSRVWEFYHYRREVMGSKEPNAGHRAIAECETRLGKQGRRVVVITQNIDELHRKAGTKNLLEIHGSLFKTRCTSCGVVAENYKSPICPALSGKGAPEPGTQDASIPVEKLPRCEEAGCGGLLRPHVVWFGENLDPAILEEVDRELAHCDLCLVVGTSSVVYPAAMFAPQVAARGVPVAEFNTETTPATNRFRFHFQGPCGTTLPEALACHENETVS
CaV13 FRET inh = Disruptors of the CACNA1D IQ motif to Ca2+-dependent inactivation inhibitor domain association, primary screening, Förster resonance energy transfer in intact living …; HEK cells, CFP/YFP FRET ICDI-IQ, plate reader, 10 min; percent FRET-ratio fall versus neutral wells; inhibition, % at 12.3 µM; 0.098% of 340,000 active; AID 743397;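 active = mean replicate inhibition of at least 30% and at least 1% of replicates passing that level; inconclusive = only one of the two criteria is met; inactive = neither criterion is met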
AF4-AF9 inh = inhibitors of AF4 peptide binding to AF9, primary screen, biochemical, AlphaScreen, biotin-AF4 peptide, FLAG-AF9, single point | Protein AF-9 (Homo sapiens), P42568 | inhibition, % at 10 µM | 0.47% of 350,000 active | AID 651704, 2012;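 active = every replicate reaching a set inhibition limit, whatever the replicate mean, cut at about 25% in these data; inconclusive = mean inhibition reaches that limit but some replicates miss it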
Large screens that a line does not name were inactive; ! = not active in a repeat.

OC[C@@H]1[C@H](c2ccccc2)C2(CN(Cc3nccs3)C2)N1CCC(F)(F)F	DENV2 CPE rescue 25 (no result: CaV13 FRET inh)
Cn1ccc2c(-c3ccc(C(=O)O)cc3)cc3c(c21)C1CCC3C1 (configuration not stated)	none (no result: SIRT5 block)
CCC(=O)N1C[C@H](C)[C@H](OC)CN(C)C(=O)c2cc(NC(=O)c3cnccn3)ccc2OC[C@H]1C	DENV2 CPE rescue 25 (no result: CaV13 FRET inh)
CCOCCCNCc1ccc(OCc2ccccc2C)c(OC)c1	SIRT5 block 20
Cc1c(NC(=O)C(C)OC(=O)c2cc(Cl)ccc2O)c(=O)n(-c2ccccc2)n1C (configuration not stated)	DENV2 CPE rescue 30.7
NC(=O)CC(NC(=O)c1cccc(Br)c1)c1ccc(NC2CCN(Cc3ccccc3)CC2)c([N+](=O)[O-])c1 (configuration not stated)	DENV2 CPE rescue 70.3 (no result: SIRT5 block)
CCOc1ccccc1NC(=O)C(OC(=O)c1ccc(NC(=O)CC#N)cc1)c1ccccc1 (configuration not stated)	none
COc1ccccc1S(=O)(=O)N[C@@H]1C=C[C@@H](CC(=O)N2CCN(C)CC2)O[C@H]1CO	DENV2 CPE rescue inconclusive (no result: CaV13 FRET inh)
C[C@@H]1CCCCO[C@H](CN(C)S(=O)(=O)c2ccc(F)cc2)[C@H](C)CN([C@@H](C)CO)C(=O)c2cc(NS(=O)(=O)c3ccc(Cl)cc3)ccc2O1	none (no result: CaV13 FRET inh)
COCC(=O)N1CCCCN2[C@H](C1)[C@@H](c1ccc(-c3ccc(F)cc3)cc1)[C@@H]2CO	none (no result: CaV13 FRET inh)
CC(=O)NC[C@H]1[C@H](c2ccc(-c3ccccc3F)cc2)[C@H](CO)N1C(=O)C1CC1	DENV2 CPE rescue 53 (no result: CaV13 FRET inh)
C[C@@H]1CCCCO[C@@H](CN(C)C(=O)CCC(F)(F)F)[C@@H](C)CN([C@H](C)CO)C(=O)c2cc(NC(=O)Nc3ccc4c(c3)OCO4)ccc2O1	DENV2 CPE rescue 42 (no result: CaV13 FRET inh)
O=c1[nH]c(=S)[nH]c2c1C(c1ccc(Cl)cc1)OC(CCc1ccccc1)C2 (configuration not stated)	DENV2 CPE rescue 101
CCCNC(=O)N1[C@H](CO)[C@@H](c2ccccc2)C12CN(C(=O)C1CCCCC1)C2	DENV2 CPE rescue 84.8 (no result: CaV13 FRET inh)
COc1ccc2ccccc2c1C1CC(=O)N2CN(C3CCCCC3)CSC2=C1C#N (configuration not stated)	SIRT5 block 17
COCC(=O)N(C)C[C@H]1Oc2ncc(C#CCC3CCCC3)cc2C(=O)N([C@@H](C)CO)C[C@@H]1C	none (no result: CaV13 FRET inh)
COCC#Cc1cnc2c(c1)C(=O)N([C@@H](C)CO)C[C@@H](C)[C@H](CN(C)C(=O)c1cccnc1)O2	SIRT5 block 16 (no result: CaV13 FRET inh)
COCCCN1C(=O)C(CC(=O)NC(c2ccccc2)c2ccccc2)CC(C(=O)N(C)C)=C1C (configuration not stated)	DENV2 CPE rescue inconclusive
COc1ccc(N2CCN(C(=O)CN3CCN(c4nc(-c5ccc(F)cc5)cs4)CC3)CC2)cc1	AF4-AF9 inh 27
C[C@@H]1CCCCO[C@H](CN(C)S(=O)(=O)c2ccc(Cl)cc2)[C@@H](C)CN([C@H](C)CO)C(=O)c2cc(NC(=O)NC3CCCCC3)ccc2O1	none (no result: CaV13 FRET inh)
CCCCNC(=NCc1cccc(C(F)(F)F)c1)Nc1ccccc1	SIRT5 block 20
O=C(c1ccc2c(c1)OCO2)N1CC(=O)N2[C@H](C1)[C@H](c1ccc(C#Cc3ccccc3)cc1)[C@@H]2CO	DENV2 CPE rescue 49.9 (no result: CaV13 FRET inh)
Oc1ccc(C[C@H]2CN([C@@H](Cc3ccccc3)CN3CCC[C@@H]3CN3C(=S)NC[C@@H]3Cc3ccccc3)C(=S)N2CC2CCCCC2)cc1	none (no result: SIRT5 block)
COc1ccc(-c2ccc([C@@H]3[C@@H](CO)N4CCCCN(CC5CCOCC5)C[C@H]34)cc2)cc1	DENV2 CPE rescue 47.7 (no result: CaV13 FRET inh)
C[C@@H]1CN([C@@H](C)CO)C(=O)c2cc(NC(=O)Nc3ccc(C(F)(F)F)cc3)ccc2O[C@@H]1CN(C)S(=O)(=O)c1cn(C)cn1	none (no result: CaV13 FRET inh)
CC(C)CN(CC(C)C)S(=O)(=O)N1CCC(C(=O)NCCc2ccc(Cl)cc2)CC1	SIRT5 block 16
CC(C)NC(=O)N(C)C[C@@H]1Oc2c(NC(=O)Nc3cccc4ccccc34)cccc2C(=O)N([C@H](C)CO)C[C@H]1C	S100A4 inh HTS 100.6 (no result: CaV13 FRET inh)
O=C(c1cc2cc(Cl)ccc2[nH]1)N1CCN(c2ccc(F)cc2)CC1	none
COCC#Cc1ccc([C@H]2[C@@H](CO)N3CCCCN(S(=O)(=O)c4ccc(OC)cc4)C[C@@H]23)cc1	none (no result: CaV13 FRET inh)
C[C@@H]1CN([C@@H](C)CO)C(=O)c2cccc(NS(=O)(=O)c3cccs3)c2O[C@@H]1CN(C)Cc1ccc(C(=O)Nc2ccccc2N)cc1	none (no result: SIRT5 block, CaV13 FRET inh)
CCn1c2ccccc2c(=O)c2ccccc21	CaV13 FRET inh active
C[C@H](CO)N1C[C@H](C)[C@@H](CN(C)Cc2ccc(-c3ccccc3)cc2)Oc2cc(C#CC(C)(C)O)ccc2S1(=O)=O	DENV2 CPE rescue inconclusive (no result: CaV13 FRET inh)
C[C@@H]1CN([C@H](C)CO)C(=O)c2cc(NC(=O)Nc3ccccc3)ccc2O[C@@H](C)CCCCO[C@@H]1CN(C)C(=O)C1CCCCC1	DENV2 CPE rescue 71 (no result: CaV13 FRET inh)
Cc1ccc(S(=O)(=O)c2nnn3c2nc(N2CCOCC2)c2ccccc23)cc1C	DENV2 CPE rescue 25.0
COCC#Cc1ccc2c(c1)O[C@@H](CN(C)Cc1cncnc1)[C@H](C)CN([C@@H](C)CO)S2(=O)=O	none (no result: CaV13 FRET inh)
C[C@@H]1CCCCO[C@@H](CN(C)S(=O)(=O)c2ccc(Cl)cc2)[C@@H](C)CN([C@@H](C)CO)C(=O)c2cc(NC(=O)NC3CCCCC3)ccc2O1	none (no result: CaV13 FRET inh)
CCN1CCN(C(=O)C2CC(=O)N(c3ccc(Cl)cc3)C2)CC1 (configuration not stated)	DENV2 CPE rescue 61.1
CC(=O)OC(=C(OC(C)=O)c1ccccc1)c1ccccc1	none (no result: SIRT5 block)
C[C@@H]1CCCCO[C@H](CN(C)C(=O)Nc2ccc(F)cc2)[C@@H](C)CN([C@@H](C)CO)C(=O)c2cc(NS(=O)(=O)c3ccccc3)ccc2O1	none (no result: CaV13 FRET inh)
CC1CCC/C(=C\Nc2ccc(C(=O)O)cc2)C1=O (configuration not stated)	none
O=C(C[C@@H]1CC[C@H]2[C@@H](COC[C@@H](O)CN2Cc2cccc(-c3ccncc3)c2)O1)N1CCCCC1	DENV2 CPE rescue 29 (no result: CaV13 FRET inh)
CC(C)Cc1ccc(-c2cc3nc(NCCc4ccc(S(N)(=O)=O)cc4)ccn3n2)cc1	SIRT5 block 19.6
O=C(Nc1cccc(Cl)c1)N[C@H]1CC[C@H](CCNC(=O)C2CC2)O[C@H]1CO	none (no result: CaV13 FRET inh)
C[C@H](O)C#Cc1ccc2c(c1)O[C@H](CN(C)C(=O)Cc1ccccn1)[C@@H](C)CN([C@H](C)CO)S2(=O)=O	none (no result: CaV13 FRET inh)
CO[C@H]1CN(C)C(=O)c2ccc(NC(=O)C3CC3)cc2OC[C@H](C)N(C(=O)c2ccccc2F)C[C@H]1C	none (no result: S100A4 inh HTS, CaV13 FRET inh, AF4-AF9 inh)
C[C@@H]1CN([C@H](C)CO)C(=O)c2cc(C3=CCCC3)cnc2O[C@@H]1CN(C)C(=O)c1ccc2c(c1)OCO2	none (no result: CaV13 FRET inh)
CC(C)c1ccc(OCCCN2CCC(C(O)(c3ccccc3)c3ccccc3)CC2)cc1	none (no result: SIRT5 block)

High-throughput results from PubChem.
